# In article PMC10907227 (Nature methods, 2020):
# “Also recorded” adds a separate entry of the source.
# Experiments:
# [1] = Solubility testing in PEG-300-based injectable formulation; format: physicochemical; settings: for Maximum soluble dose: IP injection, injectable formulation; for Relative solubility in the PEG-300-based formulation: comparison in words; for Maximum amount that could be administered IP in the PEG-300 formulation: injection volume limit of ~0.5 mL, mice
# In short: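 Formulation: 10% ethanol (v/v), 10% glycerol (v/v), 10% 2-hydroxypropyl-β-cyclodextrin (w/v), 35% PEG-300 (v/v) in water. Pre-weighed compound was dissolved or suspended in ethanol, then combined with the other components and vortexed 15 min to make a 28 mM solution or suspension. […] IP dose was limited by an injection volume of ~0.5 mL.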
# AkaLuc = AkaLuc with AkaLumine, intrapulmonary locations; cited from earlier work
# Antares [2] = target: T1, Antares (Oplophorus gracilirostris, UniProt Q9GV45, A31E/A60N/A81I/F95D/I117V/K70R/L54V/L99Q/M102K/N193R/P142E/Q151K/Q38R/Q45L/V71I/Y165I)
# Antares [3] = target: T1, Antares; assay: Decay of Antares luminescence signal over time; format: biochemical; settings: purified Antares, 60 min
# Orange CaMBI [4] = format: in vivo, mice; settings: sustained-release HFz (P-407)
# In short: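 Transgenic mice doubly hemizygous for albumin-Cre and CAG-LSL-Orange CaMBI 110, abdominal hair removed, anesthetized with IP ketamine 200 mg/kg in 100 µL water. Test compound given with poloxamer-407 in 480 µL water. Imaged in a lab-built system, time-lapse with <1 s exposures on a consumer digital camera, with vasopressin given. Decay fitted as monoexponential.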
# [5] = format: in vivo, mice
# In short: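 Male C57Bl/6 mice, 4 months old, received three daily IP injections: 12 mg P-407 in 480 µL water; 12 mg P-407 plus 1.7 mg test compound in 480 µL water; or test compound in P-407 at 1.3 or 4.2 µmol. Body weight was tracked. On day 4 mice were euthanized by CO2 and cardiac exsanguination, with terminal blood taken for CBC and serum biochemistry. Lung, liver and kidney were examined histologically.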
# Antares [6] = target: T1, Antares; assay: Enzymatic analysis of Antares with furimazine analogs; format: biochemical; settings: purified Antares; for Vmax and thereby kcat compared to furimazine: DPBS with 0.01% FBS
# Antares [7] = target: T1, Antares; assay: Hydrodynamic transfection and bioluminescence imaging of nude mice; format: in vivo
# Antares [8] = target: T1, Antares; assay: Spectral analysis of Antares with furimazine analogs; format: biochemical; settings: 400 to 700 nm
# [9] = Substrate stability at 37 °C in DPBS with or without 10% FBS; format: in vitro ADME
# physchem = settings: aqueous with cosolvent or surfactant or cyclodextrin
# Antares [10] = target: T1, Antares; settings: limited amount of furimazine that can be administered; cited from earlier work
# Orange CaMBI [11] = settings: liver; cited from earlier work
# [12] = previously published PEG-300-based aqueous formulation; cited from earlier work
# [13] = 1.3 μmol IP, PEG-300 formulation, mouse liver
structure (smiles),measurement,setting,value
"Oc1c(Cc2ccccc2)nc2c(-c3ccncc3)nc(-c3ccccc3)cn12 [8pyDTZ, reference compound]",Maximum soluble dose,[1],4 µmol
CN(C)c1ccc(/C=C/C=C/C2=N[C@@H](C(=O)O)CS2)cc1 [AkaLumine],Detectable light per reporter molecule relative to FLuc and D-luciferin,AkaLuc,~ 13 times
"O=c1c(Cc2ccccc2)nc2c(-c3ccccc3)[nH]c(-c3ccccc3)cn1-2 [DTZ, diphenylterazine, reference compound]",Maximum soluble dose,[1],1 µmol
"O=c1c(Cc2ccco2)nc2c(Cc3ccccc3)[nH]c(-c3ccc(O)cc3)cn1-2 [compound A, 8-benzyl-2-(furan-2-ylmethyl)-6-(4-hydroxyphenyl)imidazo[1,2-a]pyrazin-3(7H)-one]",Appearance at 28 mM in the PEG-300-based formulation,"[1]; 28 mM, backlit image",insoluble pellet
same,Total integrated output compared with furimazine,"Antares [2]; 1.3 μmol IP, PEG-300 vehicle, liver",more total integrated output
same,Decrease of light output over time compared with the other substrates,Antares [3],decreased more rapidly over time
"O=c1c(Cc2ccco2)nc2c(Cc3ccccc3)[nH]c(-c3cccc(O)c3)cn1-2 [compound B, 8-benzyl-2-(furan-2-ylmethyl)-6-(3-hydroxyphenyl)imidazo[1,2-a]pyrazin-3(7H)-one]",Time signals were bright enough to be seen by the naked eye in the dark,Orange CaMBI [4],> 1 h
same,Time of peak brightness after substrate injection,Orange CaMBI [4]; liver,24 min
same,Time after injection at which brightness dropped to half of its peak,Orange CaMBI [4]; monoexponential kinetics,~ 60 min
same,Relative solubility in the PEG-300-based formulation,[1],noticeably more soluble than compounds A and C
same,Maximum amount that could be administered IP in the PEG-300 formulation,[1],up to 13.3 μmol
same,Saturating dose,"Antares [2]; IP, PEG-300 formulation, liver",4.2 µmol
same,Light (brightness) relative to the maximum/saturating dose of furimazine,"Antares [2]; substrate at saturating (maximal) dose, IP, Antares-expressing transgenic mice",approximately four-fold
same,"Gross examination of organs and histology of liver, lung and kidney","[5]; HFz with P-407, three daily IP injections, listed as HFz",no signs of toxicity; also recorded: no abnormalities were found
same,kcat/KM compared to furimazine,Antares [6],higher kcat/KM
same,Integrated signal over 20 min compared with Antares2-DTZ,Antares [7]; 4.2 μmol HFz IP,significantly exceed that of Antares2-DTZ
same,Integrated signal over 20 min compared with LumiScarlet-8pyDTZ,Antares [7]; 4.2 μmol HFz IP,"appeared higher than that of LumiScarlet-8pyDTZ, but narrowly missed statistical significance"
same,Persistence of emission,"Antares [7]; 4.2 μmol HFz IP, 20 min",uniquely sustained emission
"Nc1cccc(-c2cn3c(=O)c(Cc4ccco4)nc-3c(Cc3ccccc3)[nH]2)c1 [compound C, 6-(3-aminophenyl)-8-benzyl-2-(furan-2-ylmethyl)imidazo[1,2-a]pyrazin-3(7H)-one]",Maximum amount that could be administered IP in the PEG-300 formulation,[1],4.2 µmol
"O=c1c(Cc2ccco2)nc2c(Cc3ccccc3)[nH]c(-c3cccc(O)c3F)cn1-2 [compound D, 8-benzyl-6-(2-fluoro-3-hydroxyphenyl)-2-(furan-2-ylmethyl)imidazo[1,2-a]pyrazin-3(7H)-one]",Signal output compared with HFz,Antares [2]; [13],brighter signal outputs than HFz
same,Vmax and thereby kcat compared to furimazine,Antares [6],improved Vmax and thereby kcat versus furimazine
same,Effect on emission spectrum of Antares,Antares [8],do not alter the emission spectrum of Antares
same,Stability in serum compared to furimazine,[9],retaining the improved stability in serum
"Nc1cccc(-c2cn3c(=O)c(Cc4ccco4)nc-3c(Cc3ccccc3)[nH]2)c1F [compound E, 6-(3-amino-2-fluorophenyl)-8-benzyl-2-(furan-2-ylmethyl)imidazo[1,2-a]pyrazin-3(7H)-one]",Improvement of signal output over HFz,Antares [2]; [13],approximately three-fold
same,Signal output compared with HFz,Antares [2]; [13],brighter signal outputs than HFz
same,Vmax and thereby kcat compared to furimazine,Antares [6],improved Vmax and thereby kcat versus furimazine
same,Effect on emission spectrum of Antares,Antares [8],do not alter the emission spectrum of Antares
same,Stability in serum compared to furimazine,[9],retaining the improved stability in serum
"Nc1cccc(-c2cn3c(=O)c(Cc4ccco4)nc-3c(Cc3ccccc3F)[nH]2)c1F [compound F, 6-(3-amino-2-fluorophenyl)-8-(2-fluorobenzyl)-2-(furan-2-ylmethyl)imidazo[1,2-a]pyrazin-3(7H)-one]",solubility,physchem,8.8 mM
same,Peak signal compared to compound E,"Antares [2]; 1.3 μmol, in vivo",further increase in peak signal
same,"Light from mouse liver, 1.3 μmol FFz compared with 4.2 μmol HFz",Antares [2]; IP,more light
same,"Light, 4.2 μmol compared with 1.3 μmol of FFz",Antares [2]; IP,more light
same,"Body weight, blood chemistry, or histology",[5]; 1.3 μmol FFz in P-407 daily for three days,No abnormalities
same,Blood chemistry,"[5]; 4.2 μmol FFz, daily for three days",abnormal blood chemistry
same,Dose that can be safely administered,"[5]; in P-407, IP, mice",1.3 µmol
same,Vmax and thereby kcat compared to compound E,Antares [6],higher Vmax and thereby kcat
same,Brightness compared with AkaLuc with AkaLumine,"Antares [7]; 1.3 μmol FFz IP, not statistically significant",tended to produce more brightness
O=c1c(Cc2ccco2)nc2c(Cc3ccccc3)[nH]c(-c3ccccc3)cn1-2 [furimazine],Photon output of Antares relative to FLuc in vivo,Antares [10],~ three-fold
same,Duration of previous Orange CaMBI imaging sessions,Orange CaMBI [11],≤ 6 min
same,Solubility in the PEG-300-based formulation,"[1]; 35% PEG-300, 10% ethanol, 10% glycerol, 10% hydroxypropylcyclodextrin in water",2.8 mM
same,Relative solubility in the PEG-300-based formulation,[1],more soluble than DTZ
same,Maximum dosage limited by poor aqueous solubility,[12],1.3 µmol
